pIC50: −log10 of the molar value. “Also recorded” adds a separate entry of the source.
Tests used:
DPP-4 = DPP-4 (Homo sapiens, UniProt P27487); assay: biochemical; type: biochemical; conditions: for DPP-4 suppression activity (in words): human recombinant DPP-4; for pIC50: Experimental PIC50, pIC50 = −log IC50, QSAR training set
[1] = tested on: high-fat diet-fed/streptozotocin (HFD/STZ) induced T2DM male albino mice; assay: Acute hypoglycemic activity, intraperitoneal glucose tolerance test; type: in vivo; conditions: IPGTT, diabetic mice, mean ±SD; for Blood glucose level (1 h): single dose 10 mg kg^−1, 1 h; for Blood glucose level (2 h): single dose 10 mg kg^−1, 2 h; for Blood glucose level (3 h): single dose 10 mg kg^−1, 3 h; for Blood glucose level (6 h): single dose 10 mg kg^−1, 6 h
Summary of the method: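 Diabetic male albino mice (high-fat diet-fed/streptozotocin-induced T2DM) received a single 10 mg kg−1 dose of test compound; the IPGTT was then run. Blood glucose (mg dl−1) was read at 1, 2, 3 and 6 h. The groups were normal control, untreated STZ-diabetic control and treated animals, with n = 4 per group. Values are mean ±SD.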

[2] = tested on: normal hTERT-RPE1 cell line; assay: Cytotoxicity bioassay; type: cell-based; conditions: MTT
DPP-8 = DPP-8 (Homo sapiens, UniProt Q6V1X1); assay: In vitro DPP-8 selectivity assay, fluorescence-based; type: biochemical
Sequence of DPP-8 (Q6V1X1 whole entry): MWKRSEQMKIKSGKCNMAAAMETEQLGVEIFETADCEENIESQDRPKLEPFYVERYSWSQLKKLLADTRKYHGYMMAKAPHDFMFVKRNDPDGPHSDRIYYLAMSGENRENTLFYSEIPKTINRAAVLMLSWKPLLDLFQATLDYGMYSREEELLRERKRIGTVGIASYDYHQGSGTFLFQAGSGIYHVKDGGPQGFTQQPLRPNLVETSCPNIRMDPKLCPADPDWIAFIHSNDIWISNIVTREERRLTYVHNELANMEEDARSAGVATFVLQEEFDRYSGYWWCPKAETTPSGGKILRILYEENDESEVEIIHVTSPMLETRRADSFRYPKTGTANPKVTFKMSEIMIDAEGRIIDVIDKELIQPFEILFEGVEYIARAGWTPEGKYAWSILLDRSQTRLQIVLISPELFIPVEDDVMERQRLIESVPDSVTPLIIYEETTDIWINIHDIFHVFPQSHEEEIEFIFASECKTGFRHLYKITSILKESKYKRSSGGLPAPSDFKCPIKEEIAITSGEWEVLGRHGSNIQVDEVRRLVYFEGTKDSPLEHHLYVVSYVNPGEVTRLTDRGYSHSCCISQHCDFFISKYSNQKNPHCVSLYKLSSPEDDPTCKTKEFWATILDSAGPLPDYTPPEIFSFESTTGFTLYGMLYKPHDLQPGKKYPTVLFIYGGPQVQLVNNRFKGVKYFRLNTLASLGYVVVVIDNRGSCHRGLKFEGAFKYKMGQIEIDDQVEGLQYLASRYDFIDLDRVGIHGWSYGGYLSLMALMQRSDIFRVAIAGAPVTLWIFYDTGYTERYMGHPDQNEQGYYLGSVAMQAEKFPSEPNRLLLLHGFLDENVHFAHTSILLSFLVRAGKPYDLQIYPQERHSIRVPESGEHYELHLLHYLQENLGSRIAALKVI

DPP-9 = DPP-9 (Homo sapiens, UniProt Q86TI2); assay: In vitro DPP-9 selectivity assay, fluorescence-based; type: biochemical
Sequence of DPP-9 (Q86TI2 whole entry): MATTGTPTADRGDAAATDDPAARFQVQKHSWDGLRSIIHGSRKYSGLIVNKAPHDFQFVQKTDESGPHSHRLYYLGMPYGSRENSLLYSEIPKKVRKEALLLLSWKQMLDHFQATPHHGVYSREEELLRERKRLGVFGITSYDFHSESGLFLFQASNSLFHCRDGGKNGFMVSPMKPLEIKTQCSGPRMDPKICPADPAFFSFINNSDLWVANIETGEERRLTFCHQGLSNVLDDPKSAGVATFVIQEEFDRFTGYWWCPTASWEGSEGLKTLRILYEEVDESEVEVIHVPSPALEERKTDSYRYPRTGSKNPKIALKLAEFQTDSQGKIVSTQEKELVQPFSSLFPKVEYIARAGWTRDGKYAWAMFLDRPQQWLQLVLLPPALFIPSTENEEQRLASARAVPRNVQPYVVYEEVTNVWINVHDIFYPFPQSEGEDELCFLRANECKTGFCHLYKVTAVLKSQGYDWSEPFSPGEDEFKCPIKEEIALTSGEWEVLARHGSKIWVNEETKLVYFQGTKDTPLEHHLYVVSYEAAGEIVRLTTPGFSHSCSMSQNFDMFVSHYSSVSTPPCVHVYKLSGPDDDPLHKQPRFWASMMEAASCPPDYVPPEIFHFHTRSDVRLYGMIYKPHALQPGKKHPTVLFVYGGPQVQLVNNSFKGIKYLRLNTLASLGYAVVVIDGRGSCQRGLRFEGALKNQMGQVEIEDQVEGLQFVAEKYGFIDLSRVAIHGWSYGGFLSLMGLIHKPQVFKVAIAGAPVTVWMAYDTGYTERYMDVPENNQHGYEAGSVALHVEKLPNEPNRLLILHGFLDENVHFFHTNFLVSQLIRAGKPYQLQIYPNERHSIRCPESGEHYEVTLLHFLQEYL

Sequence of DPP-4 (P27487 whole entry): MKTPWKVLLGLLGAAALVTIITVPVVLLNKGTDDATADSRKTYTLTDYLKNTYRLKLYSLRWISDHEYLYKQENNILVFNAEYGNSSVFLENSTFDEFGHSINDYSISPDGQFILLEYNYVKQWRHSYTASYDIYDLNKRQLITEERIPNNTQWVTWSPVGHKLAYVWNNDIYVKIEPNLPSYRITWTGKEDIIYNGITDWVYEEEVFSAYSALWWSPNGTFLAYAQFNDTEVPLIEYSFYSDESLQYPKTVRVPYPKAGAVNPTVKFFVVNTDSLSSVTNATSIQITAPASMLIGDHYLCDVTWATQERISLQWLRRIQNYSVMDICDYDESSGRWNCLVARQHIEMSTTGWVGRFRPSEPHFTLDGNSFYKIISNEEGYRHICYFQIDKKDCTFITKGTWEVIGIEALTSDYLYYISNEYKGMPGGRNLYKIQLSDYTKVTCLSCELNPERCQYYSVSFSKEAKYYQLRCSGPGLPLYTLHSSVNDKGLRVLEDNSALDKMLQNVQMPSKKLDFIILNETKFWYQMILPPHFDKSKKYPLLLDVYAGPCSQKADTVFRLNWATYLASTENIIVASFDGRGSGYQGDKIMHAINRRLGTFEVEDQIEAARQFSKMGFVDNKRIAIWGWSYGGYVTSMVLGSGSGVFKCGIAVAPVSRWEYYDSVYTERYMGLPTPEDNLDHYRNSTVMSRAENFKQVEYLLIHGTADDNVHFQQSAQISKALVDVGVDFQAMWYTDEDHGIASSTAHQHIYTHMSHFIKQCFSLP

Row | Structure (SMILES) | DPP-4 suppression activity (in words) (DPP-4) | Blood glucose level (1 h) [1] | Blood glucose level (2 h) [1] | Blood glucose level (3 h) [1] | Blood glucose level (6 h) [1] | pIC50 (DPP-4) | folds more potent DPP-4 inhibitory effect than Linagliptin (DPP-4) | Inhibition% of normal hTERT-RPE1 cells [2] | pIC50 (DPP-8) | selectivity towards DPP-4 inhibition over DPP-8/9 (DPP-8; DPP-4 versus DPP-8/9) | pIC50 (DPP-9)
1 | Cn1c(=O)c(=O)n(C)c2cc(S(=O)(=O)Nc3nccs3)ccc21 [Compound 6a, 1,4-Dimethyl-2,3-dioxo-N-(thiazol-2-yl)-1,2,3,4-tetrahydroquinoxaline-6-sulfonamide] | inactive; also recorded: completely lost | – | – | – | – | – | – | – | – | – | –
2 | CC(=O)c1ccc(NS(=O)(=O)c2ccc3c(c2)n(C)c(=O)c(=O)n3C)cc1 [Compound 6b, N-(4-Acetylphenyl)-1,4-dimethyl-2,3-dioxo-1,2,3,4-tetrahydroquinoxaline-6-sulfonamide] | – | 235.64 ± 4.25 mg/dL | 127.33 ± 7.15 mg/dL | 95.67 ± 6.21 mg/dL | 96.24 ± 4.29 mg/dL | – | – | – | – | – | –
3 | Cn1c(=O)c(=O)n(C)c2cc(S(=O)(=O)Nc3ccc(C(=O)O)cc3)ccc21 [Compound 6c, 4-(1,4-Dimethyl-2,3-dioxo-1,2,3,4-tetrahydroquinoxaline-6-sulfonamido)benzoic acid] | – | 220.59 ± 5.12 mg/dL | 125.31 ± 3.47 mg/dL | 90.68 ± 3.45 mg/dL | 90.06 ± 7.25 mg/dL | – | – | – | – | – | –
4 | Cn1c(=O)c(=O)n(C)c2cc(S(=O)(=O)Nc3ccc(F)cc3)ccc21 [Compound 6d, N-(4-Fluorophenyl)-1,4-dimethyl-2,3-dioxo-1,2,3,4-tetrahydroquinoxaline-6-sulfonamide] | – | 226.33 ± 6.34 mg/dL | 120.08 ± 4.11 mg/dL | 99.33 ± 1.29 mg/dL | 93.33 ± 6.11 mg/dL | – | – | – | – | – | –
5 | Cn1c(=O)c(=O)n(C)c2cc(S(=O)(=O)Nc3ccc(Br)cc3)ccc21 [Compound 6e, N-(4-Bromophenyl)-1,4-dimethyl-2,3-dioxo-1,2,3,4-tetrahydroquinoxaline-6-sulfonamide] | – | 222.09 ± 4.85 mg/dL | 125.04 ± 3.26 mg/dL | 95.28 ± 4.55 mg/dL | 92.17 ± 8.45 mg/dL | 9.14 | – | – | – | – | –
6 | Cn1c(=O)c(=O)n(C)c2cc(S(=O)(=O)Nc3ccccc3S)ccc21 [Compound 6f, N-(2-Mercaptophenyl)-1,4-dimethyl-2,3-dioxo-1,2,3,4-tetrahydroquinoxaline-6-sulfonamide] | – | 218.00 ± 4.26 mg/dL | 118.07 ± 8.21 mg/dL | 97.09 ± 6.39 mg/dL | 93.25 ± 7.49 mg/dL | – | – | – | – | – | –
7 | Cn1c(=O)c(=O)n(C)c2cc(S(=O)(=O)Nc3ccc(S(N)(=O)=O)cc3)ccc21 [Compound 7a, 1,4-Dimethyl-2,3-dioxo-N-(4-sulfamoylphenyl)-1,2,3,4-tetrahydroquinoxaline-6-sulfonamide] | – | 251.29 ± 2.80 mg/dL | 138.16 ± 9.23 mg/dL | 122.08 ± 3.31 mg/dL | 99.25 ± 4.35 mg/dL | 9.21 | 1.2–1.6 folds | – | – | – | –
8 | CC(=O)NNS(=O)(=O)c1ccc2c(c1)n(C)c(=O)c(=O)n2C [Compound 9a, N′-Acetyl-1,4-dimethyl-2,3-dioxo-1,2,3,4-tetrahydroquinoxaline-6-sulfonohydrazide] | – | 237.40 ± 3.15 mg/dL | 115.11 ± 4.25 mg/dL | 97.12 ± 8.37 mg/dL | 85.23 ± 1.69 mg/dL | – | – | 20% | < 4.00 | > 1000 folds | < 4.00
9 | Cn1c(=O)c(=O)n(C)c2cc(S(=O)(=O)NNC(=O)CCl)ccc21 [Compound 9b, N′-(2-Chloroacetyl)-1,4-dimethyl-2,3-dioxo-1,2,3,4-tetrahydroquinoxaline-6-sulfono hydrazide] | – | 223.89 ± 3.85 mg/dL | 118.12 ± 5.95 mg/dL | 89.12 ± 4.21 mg/dL | 85.25 ± 2.12 mg/dL | – | – | – | – | – | –
10 | Cn1c(=O)c(=O)n(C)c2cc(S(=O)(=O)NNC(=O)c3ccccc3)ccc21 [Compound 9c, N′-Benzoyl-1,4-dimethyl-2,3-dioxo-1,2,3,4-tetrahydroquinoxaline-6-sulfonohydrazide] | – | 235.40 ± 3.85 mg/dL | 120.11 ± 2.35 mg/dL | 96.68 ± 4.25 mg/dL | 80.16 ± 5.01 mg/dL | – | – | – | – | – | –
11 | Cn1c(=O)c(=O)n(C)c2cc(S(=O)(=O)NNC(=O)NCc3ccccc3)ccc21 [Compound 10b, N-Benzyl-2-((1,4-dimethyl-2,3-dioxo-1,2,3,4-tetrahydroquinoxalin-6-yl)sulfonyl)hydrazine-1-carboxamide] | – | 228.71 ± 3.85 mg/dL | 120.09 ± 3.35 mg/dL | 90.66 ± 5.35 mg/dL | 85.66 ± 4.10 mg/dL | – | – | – | – | – | –
12 | Cn1c(=O)c(=O)n(C)c2cc(S(=O)(=O)NNC(=O)NC(=O)c3ccccc3)ccc21 [Compound 10c, N-Benzoyl-2-((1,4-dimethyl-2,3-dioxo-1,2,3,4-tetrahydroquinoxalin-6-yl)sulfonyl)hydrazine-1-carboxamide] | – | 225.65 ± 3.85 mg/dL | 155.33 ± 2.78 mg/dL | 137.34 ± 9.48 mg/dL | 104.08 ± 3.35 mg/dL | – | – | – | – | – | –
13 | Cn1c(=O)c(=O)n(C)c2cc(S(=O)(=O)NNC(=O)Nc3ccc(Cl)cc3)ccc21 [Compound 10d, N-(4-Chlorophenyl)-2-((1,4-dimethyl-2,3-dioxo-1,2,3,4-tetrahydroquinoxalin-6-yl)sulfonyl)hydrazine-1-carboxamide] | inactive; also recorded: completely lost the activity | – | – | – | – | – | – | – | – | – | –
14 | Cn1c(=O)c(=O)n(C)c2cc(S(=O)(=O)NNC(=S)NC3CCCCC3)ccc21 [Compound 10f, N-Cyclohexyl-2-((1,4-dimethyl-2,3-dioxo-1,2,3,4-tetrahydroquinoxalin-6-yl)sulfonyl)hydrazine-1-carbothioamide] | – | 237.33 ± 3.85 mg/dL | 127.33 ± 4.23 mg/dL | 100.06 ± 6.29 mg/dL | 89.66 ± 2.27 mg/dL | – | – | – | – | – | –
15 | COc1ccc(NC(=S)NNS(=O)(=O)c2ccc3c(c2)n(C)c(=O)c(=O)n3C)cc1 [Compound 10h, 2-((1,4-Dimethyl-2,3-dioxo-1,2,3,4-tetrahydroquinoxalin-6-yl)sulfonyl)-N-(4-methoxyphenyl)hydrazine-1-carbothioamide] | inactive; also recorded: completely lost the activity | – | – | – | – | – | – | – | – | – | –
16 | CC#CCn1c(N2CCC[C@@H](N)C2)nc2c1c(=O)n(Cc1nc(C)c3ccccc3n1)c(=O)n2C [Linagliptin, reference compound] | – | 220.01 ± 3.85 mg/dL | 120.89 ± 1.76 mg/dL | 85.11 ± 2.39 mg/dL | 85.00 ± 5.15 mg/dL | – | – | – | – | – | –

From PMC9043576 (RSC Advances, 2021)
